Data: paper PMC6172447 (iScience, 2018)

Assays:
ULK1 = details: ref Egan et al., 2015; cited from earlier work
U2OS cells [1] = assay: Phagophore formation, endogenous ATG12 immunofluorescence; assay type: cell-based, human
AMPK = assay: KinaseProfiler radiometric assay, AMPK; assay type: biochemical, human; details: selectivity profiling, 40 nM ULK-101 or 15 nM ULK-100
[2] = test system: U2OS cells stably expressing EGFP-DFCP1; assay: Omegasome formation, EGFP-DFCP1 puncta by live-cell fluorescent microscopy; assay type: cell-based, human
In short: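 U2OS cells stably expressing EGFP-DFCP1 were given vehicle or 100 nM AZD8055, with or without 5 μM test compound, for 2.5 hr. They were imaged live by fluorescence microscopy in the green FITC channel. EGFP-DFCP1 objects per cell were counted in 20–25 cells per condition. Mean ± SEM; two-tailed unpaired t test.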

U2OS cells [3] = assay: Autophagic turnover, BafA1-induced LC3B-II accumulation by immunoblotting; assay type: cell-based, human
[4] = test system: 327 recombinant human kinases; assay: KinaseProfiler radiometric selectivity profiling, wild-type human kinase panel; assay type: biochemical; details: 326 non-ULK1 kinases; 500 nM SBI-0206965, 40 nM ULK-101, or 15 nM ULK-100
[5] = test system: nutrient-starved murine embryonic fibroblasts; details: 1 μM, ref Petherick et al., 2015; cited from earlier work
[6] = 5 μM ULK-101 co-treatment with 100 nM AZD8055, 2.5 hr

Q: With CNC(=O)c1ccccc1Oc1nc(Nc2cc(OC)c(OC)c(OC)c2)ncc1Br [SBI-0206965] as the compound, how does the “Effect on Beclin 1 Ser15 phosphorylation in cells” value (ULK1) read?
A: reduce Beclin 1 Ser15 phosphorylation

Q: For O=C(N[C@@H](C1CC1)C(F)(F)F)c1cc(-c2cnn3cc(-c4ccc(F)cc4)cnc23)cs1 [ULK-101], which “Effect on AZD8055-induced ATG12-positive puncta” value (U2OS cells [1]; [6]) is on record?
A: strongly suppressed

Q: What about the “AMPK inhibition in vitro” value (AMPK) of the same compound?
A: spared

Q: What about the “Effect on AZD8055-induced formation of DFCP1-positive structures” value [2, 6] of the same compound?
A: completely abrogated

Q: And the “Effect on AZD8055-induced increase of BafA1-induced LC3B-II accumulation” value (U2OS cells [3]; 5 μM ULK-101 with 100 nM AZD8055, 3 hr)?
A: negated

Q: What about the “Number of other kinases inhibited at least 75% as well as ULK1” value [4] of the same compound?
A: four

Q: With CC(C)[C@H](NC(=O)c1cc(-c2cnn3cc(-c4ccc(OCCN5CCCCC5)cc4)cnc23)cs1)C(F)(F)F [ULK-100] as the compound, how does the “AMPK inhibition in vitro” value (AMPK) read?
A: inhibited

Q: Which results are given for COc1ccc(-c2ccc3c(N4CCOC[C@@H]4C)nc(N4CCOC[C@@H]4C)nc3n2)cc1CO [AZD8055, reference compound]?
A: ATG12-positive puncta formation (U2OS cells [1]; 100 nM AZD8055, 2.5 hr): distinct ATG12-positive puncta; Increase in abundance of DFCP1-positive puncta ([2]; 100 nM AZD8055, 2.5 hr, vs vehicle): over 3 fold; Increase in BafA1-induced LC3B-II accumulation (U2OS cells [3]; 100 nM AZD8055, within 1 hr): over 2 fold

Q: With CN1CCc2cc(Nc3ncc(C4CC4)c(NCCCNC(=O)C4CCC4)n3)ccc2C1 [MRT68921] as the compound, how does the “Effect on BafA1-induced LC3-II accumulation” value [5] read?
A: block BafA1-induced LC3-II accumulation
